Source: ChEMBL document CHEMBL1127051, “Vanilloids. 1. Analogs of capsaicin with antinociceptive and antiinflammatory activity” (J Med Chem, 1993)

Experiments:
[1] = organism: Mus musculus; assay: Ratio of the number of responders to the number of animals tested; 6/6; format: functional
[2] = tested on: Mus musculus; assay: Latency time measured by mouse hot plate test after subcutaneous administration at 200 mg/kg; format: functional; parameters: unit: s
Outline: (§1)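 Male CF-1 mice, 8 per group, given test agent sc in 0.2 mL ethanol/Tween-80/saline (10/10/80); dose 0.68 mmol (200 mg/kg for capsaicin). Placed on copper surface held at 55 ± 0.5 °C. Paw-response latency (s) reported as group mean ± SD; pretest latency ~5 s.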

[3] = tested on: Mus musculus; assay: Percentage inhibition in mouse by using Croton oil-inflamed mouse ear test (topical dosing).; format: functional; parameters: concentration or dose not given beside the values
Outline: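 Male Cox ICR mice (25–35 g), 10 per group. Left ear given 25 μL of 1% compound in ethanol, repeated ~17 h later; 1 h after that, both ears given 25 μL 2% croton oil. After 4 h, 5 mm ear punches weighed. % inhibition = [(C − T1)/C]×100, using left-minus-right weight differences versus vehicle controls.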

[4] = Acute toxicity after intraperitoneal dose at 50 mg/kg in mice; format: organism-based; parameters: dose 50 mg/kg, route intraperitoneal; conditions: mouse, in vivo, ip, read-out: Lethality
Outline: (§2)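 Single intraperitoneal dose at the listed mg/kg; acute toxicity scored as % lethality = number of deaths / number of animals dosed, 7–10 animals per group.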

[5] = tested on: Rattus norvegicus; assay: Percentage analgesia by using rat hot plate test after oral administration at 150 mg/kg; format: functional
Outline: (§3)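 Rats fasted 18 h, prescreened on a 55 ± 0.5 °C hot plate (latency <12 s, else lowest <30 s) to set the 0 h value. Groups of 8 dosed orally in sesame oil (1 mL/200 g); latency read at 1.5, 3, 5 h (24 h if persisting). %analgesia = [(LT(t) − LT(0))/(60 − LT(0))]×100, taken at the time of maximal latency.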

[6] = Acute toxicity after intraperitoneal dose at 100 mg/kg in mice; format: organism-based; parameters: dose 100 mg/kg, route intraperitoneal; conditions: mouse, in vivo, ip, read-out: Lethality; outline: as §2
[7] = organism: Mus musculus; assay: Ratio of the number of responders to the number of animals tested; 4/8; format: functional
[8] = tested on: Rattus norvegicus; assay: Percentage analgesia by rat hot plate test after oral administration at 300 mg/kg.; format: functional; outline: as §3
[9] = organism: Mus musculus; assay: Ratio of the number of responders to the number of animals tested; 5/8; format: functional
[10] = organism: Mus musculus; assay: Ratio of the number of responders to the number of animals tested; 6/8; format: functional
[11] = (§4) Acute toxicity after intraperitoneal dose at 200 mg/kg in mice; format: organism-based; parameters: dose 200 mg/kg, route intraperitoneal; conditions: mouse, in vivo, ip, read-out: Lethality; outline: as §2
[12] = tested on: Rattus norvegicus; assay: Percentage analgesia by using rat hot plate test after oral administration at 300 mg/kg; format: functional; outline: as §3
[13] = tested on: Mus musculus; assay: Latency time measured by mouse hot plate test after subcutaneous administration at 200 mg/kg in experiment 1; format: functional; outline: as §1
[14] = tested on: Mus musculus; assay: Latency time measured by mouse hot plate test after subcutaneous administration at 200 mg/kg in experiment 3; format: functional; outline: as §1
[15] = tested on: Mus musculus; assay: Latency time measured by mouse hot plate test after subcutaneous at 200 mg/kg in experiment 2; format: functional; outline: as §1
[16] = Acute toxicity after intraperitoneal dose at 4 mg/kg in mice; format: organism-based; parameters: dose 4 mg/kg, route intraperitoneal; conditions: mouse, in vivo, ip, read-out: Lethality; outline: as §2
[17] = Acute toxicity after intraperitoneal dose at 400 mg/kg in mice; format: organism-based; parameters: dose 400 mg/kg, route intraperitoneal; conditions: mouse, in vivo, ip, read-out: Lethality; outline: as §2
[18] = organism: Mus musculus; assay: Ratio of the number of responders to the number of animals tested; 7/8; format: functional
[19] = organism: Mus musculus; assay: Ratio of the number of responders to the number of animals tested; 2/8; format: functional
[20] = organism: Mus musculus; assay: Ratio of the number of responders to the number of animals tested; 0/8; format: functional
[21] = Acute toxicity after intraperitoneal dose at 15 mg/kg in mice; format: organism-based; parameters: dose 15 mg/kg, route intraperitoneal; conditions: mouse, in vivo, ip, read-out: Lethality; outline: as §2
[22] = Acute toxicity after intraperitoneal dose at 50 mg/kg; format: organism-based; parameters: dose 50 mg/kg, route intraperitoneal; conditions: mouse, in vivo, ip, read-out: Lethality; outline: as §2
[23] = organism: Mus musculus; assay: Ratio of the number of responders to the number of animals tested; 8/8; format: functional
[24] = Acute toxicity after intraperitoneal dose at 8 mg/kg in mice; format: organism-based; parameters: dose 8 mg/kg, route intraperitoneal; conditions: mouse, in vivo, ip, read-out: Lethality; outline: as §2
[25] = organism: Mus musculus; assay: Ratio of the number of responders to the number of animals tested; 5/5; format: functional
[26] = tested on: Mus musculus; assay: as §4; format: functional; outline: as §2
[27] = organism: Mus musculus; assay: Ratio of the number of responders to the number of animals tested; 6/7; format: functional
Outline: (§5)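 Male CF-1 mice, 8 per group, dosed sc in 0.2 mL ethanol/Tween-80/saline (10/10/80). Latency read on a copper hot plate held at 55 ± 0.5 °C, with a pretest latency of about 5 s; reported as mean latency (s) ± SD. A responder is an animal whose latency exceeds the vehicle-control mean plus 2 SD; response = responders/animals tested.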

[28] = tested on: Mus musculus; assay: Latency time measured by mouse hot plate test after subcutaneous administration at 40 mg/kg; format: functional; outline: as §5

Row | SMILES | Latency [2] | Inhibition [3] [%] | Analgesia [8] [%] | also measured
1 | CCCCCCCC(=O)NCc1ccc(O)c(OC)c1 | >51.3 | 45.8 |  | Response [1]: 6; mortality [4]: 90%
2 | CCCCCC/C=C\CCCCCCCCCCNC(=O)Cc1ccc(O)c(OC)c1 |  |  |  | Analgesia [5]: 62%
3 | CCCC(=O)NCc1ccc(O)c(OC)c1 | 10.8 | 3.2 |  | mortality [6]: 40%; Response [7]: 4
4 | C=CCCCCCCCCNC(=O)Cc1ccc(O)c(OC)c1 | 32.4 | 98.9 | 29 | Response [9]: 5; mortality [6]: 90%
5 | CCCC/C=C/C/C=C\CCCCCCCCC(=O)NCc1ccc(O)c(OC)c1.CCCCC/C=C/C=C\CCCCCCCCC(=O)NCc1ccc(O)c(OC)c1 | >36.6 | 66.8 | 34 | Response [10]: 6; mortality [11]: 0%
6 | CCCCCCCC/C=C/CCCCCCCCNC(=O)Cc1ccc(O)c(OC)c1 |  |  | 95 | 
7 | CCCCCCCCCC/C=C\CCCCCC(=O)NCc1ccc(O)c(OC)c1 | 46.1 | 68.4 | 37 | mortality [11]: 30%
8 | CCCCCCCCNC(=O)Cc1ccc(O)c(OC)c1 |  | 89.1 |  | Analgesia [12]: 7%; Latency [13]: 58.7; Latency [14]: 32.3; Latency [15]: >60; mortality [16]: 50%
9 | CCCCCCCCCC(=O)CCCCCCCC(=O)NCc1ccc(O)c(OC)c1 | 11.2 |  |  | 
10 | CCCCCCC/C=C\CCCCCCCCC(=O)NCc1ccc(O)c(OC)c1 | >38.5 | 81.7 | 69 | mortality [17]: 30%; Response [18]: 7
11 | CCCCCCCCCC/C=C/CCCCCC(=O)NCc1ccc(O)c(OC)c1 | 11.5 | 26.7 | 27 | Response [19]: 2; mortality [11]: 60%
12 | CCCCCCCCCCCCCCCCCC(=O)NCc1ccc(O)c(OC)c1 | 5.9 | 11.3 | 3 | Response [20]: 0; mortality [4]: 0%
13 | CCCCCc1ccc(C(=O)NCc2ccc(O)c(OC)c2)cc1 | 6.9 | 9.3 |  | mortality [4]: 60%
14 | CCCCCCC/C=C\CCCCCCCCCCCCC(=O)NCc1ccc(O)c(OC)c1 |  | 29 |  | mortality [11]: 0%
15 | CCCCCCCC[C@H]1O[C@H]1CCCCCCCC(=O)NCc1ccc(O)c(OC)c1 | 13.5 | 54.5 | 5 | mortality [11]: 40%
16 | CCCCC/C=C\CCCCCCCCC(=O)NCc1ccc(O)c(OC)c1 | >48.8 | 79.3 |  | Response [18]: 7; mortality [11]: 10%
17 | CCCCCCCC#CCCCCCCCCC(=O)NCc1ccc(O)c(OC)c1 | >18.6 | 50.3 | 15 | Response [19]: 2; mortality [11]: 70%
18 | CCCC/C=C\CCCCCCCCNC(=O)Cc1ccc(O)c(OC)c1 |  |  | 74 | 
19 | CCCCCCCC/C=C\CCCCCCCCNC(=O)Cc1ccc(O)c(OC)c1 | 27.9 | 95.5 | 74 | Response [18]: 7; mortality [11]: 50%
20 | COc1cc(CNC(=O)CCCc2ccccc2)ccc1O | 5.6 | 40.9 |  | mortality [4]: 75%
21 | CCCCC(=O)NCc1ccc(O)c(OC)c1 | 9.6 | 24.2 |  | Response [19]: 2; mortality [6]: 60%
22 | CCCCCCNC(=O)Cc1ccc(O)c(OC)c1 | 40.7 | -5.8 |  | 
23 | COc1cc(CNC(=O)CCCCc2ccccc2)ccc1O | 12.2 | 56.4 |  | mortality [4]: 90%
24 | CCCCCCCNC(=O)Cc1ccc(O)c(OC)c1 | 41.1 | 69.4 |  | mortality [21]: 100%
25 | CCCCCCC/C=C/CCCCCCCCC(=O)NCc1ccc(O)c(OC)c1 | 7.1 | 10.9 | 37 | Response [20]: 0; mortality [11]: 60%

Row | SMILES | Latency [2] | Inhibition [3] [%] | Analgesia [8] [%] | also measured
26 | CCCCCCCC/C=C\CCCCCCCNC(=O)Cc1ccc(O)c(OC)c1 |  |  | 66 | 
27 | CCCCCCCCCC(C)CCCCCCCC(=O)NCc1ccc(O)c(OC)c1 (centres undefined) | 26.9 | 88.3 |  | mortality [6]: 40%; Response [7]: 4
28 | CCCCCCCCCCCC(=O)NCc1ccc(O)c(OC)c1 | 9.9 | 48.1 |  | mortality [21]: 25%; Response [20]: 0; mortality [22]: 100%
29 | CCCCCCCCCCCCCC/C=C\CC(=O)NCc1ccc(O)c(OC)c1 | 7.5 |  |  | Response [20]: 0
30 | CCCCCCCC/C=C\CCCCCCCCCCCCCC(=O)NCc1ccc(O)c(OC)c1 | 6.1 | 48 |  | Response [20]: 0
31 | CCCCCCC/C=C\CCCCCCCCCC(=O)NCc1ccc(O)c(OC)c1 | 35.7 | 76.9 | 43 | mortality [11]: 40%
32 | CCCC/C=C/CCCCCCCC(=O)NCc1ccc(O)c(OC)c1 |  |  | 22 | 
33 | C#CCCCCCCCCC(=O)NCc1ccc(O)c(OC)c1 | 17.1 | 36.4 | 15 | mortality [4]: 90%
34 | CCCCCC(=O)NCc1ccc(O)c(OC)c1 | 16.8 | 33.6 |  | Response [7]: 4; mortality [4]: 60%
35 | CCCCC/C=C\CCCCCCCCCCC(=O)NCc1ccc(O)c(OC)c1 | >39.9 | 60 |  | mortality [11]: 30%; Response [23]: 8
36 | CCCCCCC(=O)NCc1ccc(O)c(OC)c1 | 29.8 | 33.7 |  | Response [10]: 6; mortality [4]: 85%
37 | CCCCCCCCCCCCNC(=O)Cc1ccc(O)c(OC)c1 | 5 | 55.3 |  | mortality [4]: 0%
38 | COc1cc(CC(=O)NC2CCCCCCC2)ccc1O | 34.2 | 34.7 | 4 | Response [1]: 6; mortality [11]: 80%
39 | CCCCCC/C=C\CCCCCCCCNC(=O)Cc1ccc(O)c(OC)c1 |  |  | 88 | 
40 | C=C(CCCCCCCCC)CCCCCCCC(=O)NCc1ccc(O)c(OC)c1 | >22.8 | 96.2 | 67 | Response [19]: 2; mortality [11]: 60%
41 | CCCCCCCCCCNC(=O)Cc1ccc(O)c(OC)c1 | 5.3 | 58.1 |  | mortality [21]: 100%
42 | CCCCCCCCC(=O)NCc1ccc(O)c(OC)c1 [NONIVAMIDE] | >31.2 | 72.3 | 17 | mortality [24]: 50%; Response [23]: 8
43 | CCCCCCCCCCC(=O)NCc1ccc(O)c(OC)c1 | 47.7 | 29.6 |  | Response [18]: 7; mortality [4]: 80%
44 | COc1cc(CNC(=O)CCCCCc2ccccc2)ccc1O | 6.2 | 57.6 |  | mortality [4]: 70%
45 | CCCCCCCCCNC(=O)Cc1ccc(O)c(OC)c1 | 22.3 | 80.7 |  | mortality [21]: 86%
46 | COc1cc(CNC(=O)CCCCCCc2ccccc2)ccc1O | 6.8 | 46.2 | 1 | mortality [4]: 60%
47 | CCCCC/C=C\C/C=C\CCCCCCCCNC(=O)Cc1ccc(O)c(OC)c1 |  |  | 89 | 
48 | CCCCCCCCCC(=O)NCc1ccc(O)c(OC)c1 | >43 | 71.4 |  | Response [25]: 5; mortality [4]: 80%
49 | CCCCCCCC[C@H]1O[C@@H]1CCCCCCCC(=O)NCc1ccc(O)c(OC)c1 | 10.7 | 26 |  | Lethality [26]: 60%
50 | COc1cc(CNC(=O)CCCC/C=C\C(C)C)ccc1O [ZUCAPSAICIN] |  | 79.5 | 0 | Response [27]: 6; Latency [28]: >39.9
